Results as given in ChEMBL document CHEMBL1136105, “1,7- and 2,7-naphthyridine derivatives as potent and highly specific PDE5 inhibitors” (Bioorg Med Chem Lett, 2003).
pIC50: −log10 of the molar value.

How the values were obtained:
Phosphodiesterase 6 = assay: Inhibitory activity against Phosphodiesterase 6 isolated from bovine retina; format: protein assay
[1] = molecular target: cGMP-specific 3',5'-cyclic phosphodiesterase (Canis lupus familiaris, UniProt O77746); assay: Inhibitory activity against phosphodiesterase 5 (PDE5) isolated from canine lung
In short: (§1)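 Enzyme IC50 taken from a logarithmic concentration–inhibition curve of at least four points; each value is the mean of at least two duplicate experiments.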

Phosphodiesterase 1 = Phosphodiesterase 1 (Homo sapiens, UniProt P54750+Q01064+Q14123); assay: Inhibitory activity against phosphodiesterase-1 (PDE1) isolated from canine lung; format: protein assay, Canis lupus familiaris; conditions: target entry is the homologue from another species; in short: as §1
[2] = molecular target: T1, cGMP-dependent 3',5'-cyclic phosphodiesterase (Bos taurus, UniProt P14099); assay: Inhibitory activity against phosphodiesterase-2 (PDE2) isolated from bovine adrenal gland; format: tissue-based; in short: as §1
T1 sequence (P14099 whole entry): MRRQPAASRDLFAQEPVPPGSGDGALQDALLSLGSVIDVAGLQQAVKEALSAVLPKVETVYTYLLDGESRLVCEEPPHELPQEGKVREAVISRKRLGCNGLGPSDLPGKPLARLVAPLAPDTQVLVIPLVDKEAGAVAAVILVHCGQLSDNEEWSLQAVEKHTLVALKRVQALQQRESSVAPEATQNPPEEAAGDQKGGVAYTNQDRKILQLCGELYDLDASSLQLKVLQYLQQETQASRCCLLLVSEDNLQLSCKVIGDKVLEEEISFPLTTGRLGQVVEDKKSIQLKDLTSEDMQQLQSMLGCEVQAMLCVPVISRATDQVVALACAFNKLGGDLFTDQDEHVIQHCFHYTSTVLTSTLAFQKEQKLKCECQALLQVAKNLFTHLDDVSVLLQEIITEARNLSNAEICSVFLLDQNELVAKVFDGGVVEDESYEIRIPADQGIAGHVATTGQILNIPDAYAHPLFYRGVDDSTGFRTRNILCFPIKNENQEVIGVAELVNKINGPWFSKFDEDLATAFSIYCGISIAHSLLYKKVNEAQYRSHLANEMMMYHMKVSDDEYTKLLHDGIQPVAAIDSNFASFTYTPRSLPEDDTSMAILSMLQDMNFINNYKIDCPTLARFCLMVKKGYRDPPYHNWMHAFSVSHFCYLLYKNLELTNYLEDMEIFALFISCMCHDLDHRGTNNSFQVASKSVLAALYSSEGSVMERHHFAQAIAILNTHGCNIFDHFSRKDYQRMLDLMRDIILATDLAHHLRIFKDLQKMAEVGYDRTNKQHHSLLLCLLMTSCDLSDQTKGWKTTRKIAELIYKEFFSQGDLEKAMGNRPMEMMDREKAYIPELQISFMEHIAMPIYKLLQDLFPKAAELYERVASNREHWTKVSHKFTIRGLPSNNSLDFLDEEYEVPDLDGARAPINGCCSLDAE

Oryctolagus cuniculus = species on record: Oryctolagus cuniculus; assay: Relaxant effect on rabbit corpus cavernosum; format: functional
Phosphodiesterase 3 = Phosphodiesterase 3 (Homo sapiens, UniProt Q14432+Q13370); assay: Inhibitory activity against phosphodiesterase-3 (PDE3) isolated from canine heart; format: protein assay, Canis lupus familiaris; conditions: target entry is the homologue from another species; in short: as §1
Phosphodiesterase 4 = Phosphodiesterase 4 (Homo sapiens, UniProt P27815+Q08499+Q07343+Q08493); assay: Inhibitory activity against phosphodiesterase 4 (PDE4) isolated from canine lung; format: protein assay, Canis lupus familiaris; conditions: target entry is the homologue from another species; in short: as §1

SMILES | IC50 (Phosphodiesterase 6) [nM] | pIC50 [1] | IC50 (Phosphodiesterase 1) [nM] | pIC50 [2] | EC30 (Oryctolagus cuniculus) [nM] | IC50 (Phosphodiesterase 3) [nM] | IC50 (Phosphodiesterase 4) [nM] | pIC50 (Phosphodiesterase 3) | pIC50 (Phosphodiesterase 4)
COC(=O)c1c(-c2cc(OC)c(OC)c(OC)c2)c2ccc(NCc3ccccn3)nc2c(=O)n1Cc1ccnc(C)c1.Cl | 22 | 8.74 | 41000 | – | – | – | – | – | –
CCCc1nn(C)c2c(=O)[nH]c(-c3cc(S(=O)(=O)N4CCN(C)CC4)ccc3OCC)nc12 | – | – | – | 4.37 | – | – | – | – | –
COC(=O)c1c(-c2cc(OC)c(OC)c(OC)c2)c2ccc(OCc3ccccn3)nc2c(=O)n1Cc1cccnc1.Cl | 38 | 8.64 | 12000 | – | – | – | – | – | –
COC(=O)c1c(-c2cc(OC)c(OC)c(OC)c2)c2ccc(OCCc3ccccn3)nc2c(=O)n1Cc1ccnc(C)c1 | – | 8.92 | – | – | – | – | – | – | –
COC(=O)c1c(-c2cc(OC)c(OC)c(OC)c2)c2ccc(OCc3ccccn3)nc2c(=O)n1Cc1ccccn1.Cl | 230 | 7.96 | 20000 | – | – | – | – | – | –
COC(=O)c1c(-c2cc(OC)c(OC)c(OC)c2)c2ccnc(OCCc3ccccn3)c2c(=O)n1Cc1ccnc(C)c1.Cl | 72 | 9.28 | 20000 | < 4.00 | 22 | > 100000 | 50000 | – | –
COC(=O)c1c(-c2cc(OC)c(OC)c(OC)c2)c2ccc(OCc3ccccn3)nc2c(=O)n1Cc1ccnc(C)c1.Cl | 8.6 | 9.66 | 33000 | 4.40 | 53 | > 100000 | 30000 | – | –
COC(=O)c1c(-c2cc(OC)c(OC)c(OC)c2)c2ccnc(OCc3ncccn3)c2c(=O)n1Cc1ccnc(C)c1.Cl | 56 | 9.64 | > 100000 | < 4.00 | 5 | > 100000 | 67000 | – | –
COC(=O)c1c(-c2cc(OC)c(OC)c(OC)c2)c2ccc(OCc3cnccn3)nc2c(=O)n1Cc1ccnc(C)c1.Cl | 7.7 | 9.54 | 22000 | – | – | – | – | – | –
COC(=O)c1c(-c2cc(OC)c(OC)c(OC)c2)c2ccnc(NCCO)c2c(=O)n1Cc1ccnc(C)c1.Cl | 280 | 8.59 | 19000 | 4.11 | 14 | 5300 | 450 | – | –
COC(=O)c1c(-c2cc(OC)c(OC)c(OC)c2)c2ccc(OCc3ccccn3)nc2c(=O)n1Cc1ccncc1.Cl | 11 | 9.42 | 45000 | – | – | – | – | – | –
COC(=O)c1c(-c2cc(OC)c(OC)c(OC)c2)c2ccc(OCc3ncccn3)nc2c(=O)n1Cc1ccnc(C)c1.Cl | 42 | 8.72 | > 100000 | 4.60 | 37 | – | – | < 4.00 | 4.72
COC(=O)c1c(-c2cc(OC)c(OC)c(OC)c2)c2ccc(OCc3ccccn3)nc2c(=O)n1-c1ccc(N)cc1.Cl | 22 | 9.29 | 40000 | – | – | – | – | – | –
COC(=O)c1c(-c2cc(OC)c(OC)c(OC)c2)c2ccnc(OCc3ccccn3)c2c(=O)n1Cc1ccnc(C)c1 | 4.4 | 9.51 | 25000 | – | – | – | – | – | –
COC(=O)c1c(-c2cc(OC)c(OC)c(OC)c2)c2ccnc(N3CCN(C)CC3)c2c(=O)n1Cc1ccnc(C)c1 | 1400 | 7.03 | > 100000 | – | – | – | – | – | –
COC(=O)c1c(-c2cc(OC)c(OC)c(OC)c2)c2ccc(OCc3ccccn3)cc2c(=O)n1-c1ccc(N)cc1.O=S(=O)(O)O | 28 | – | 3000 | 5.01 | 7.9 | – | – | – | –
